From PubChem
RanGTP-Imp inh – inhibitors of RanGTP-importin-beta interaction, primary screen, biochemical, FRET, CFP-Ran, YFP-importin-beta, homogeneous. cell-free CFP-Ran/YFP-importin-beta FRET ratio. inhibition, % (no concentration beside the values). hit rate 1.1% among 300,000. AID 2216;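 active = more than half of the replicate wells show a fall in the fluorescence ratio signal beyond about 16%, limit read from the data, passing the limit was not always enough; inconclusive = exactly half of the replicate wells pass the set limit; inactive = fewer than half of replicates pass the limit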;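 note: 0% = DMSO wells and 100% = Ran loaded with GDP instead of GTP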
m-calpain inh – calpain II (pig) inhibition. hit rate 0.37% among 220,000. AID 1236. purified calpain II, fluorogenic peptide substrate, 30 min. inhibition, % at 16 µM;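 active = inhibition above about 50%, limit read from the data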
FAS TE block – inhibitors of human fatty acid synthase thioesterase domain. P49327. recombinant FAS-TE, OMFH fluorogenic substrate, fluorescence endpoint. inhibition, % at 15 µM. hit rate 0.67% among 360,000. AID 602261;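 active = compounds whose normalised, plate-corrected inhibition of enzyme fluorescence in the single-dose primary screen is 50% or more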;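 note: 0% = DMSO with enzyme and 100% = substrate without enzyme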
Runt-CBFb FRET – blocks binding of human RUNX1 Runt domain to CBFb; Cerulean-Runt/Venus-CBFb FRET ratio 530/480, 1 h; hit rate 0.46% among 220,000; AID 1496; Q01196+Q13951; inhibition, % at 20 µM;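 active = inhibition over about 50% at 20 µM in the single-dose screen, limit read from the data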;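 note: 0% = DMSO wells and 100% = excess unlabeled CBFb competitor control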
Target sequence (Q01196 whole entry, looked up, the tested form may be a part): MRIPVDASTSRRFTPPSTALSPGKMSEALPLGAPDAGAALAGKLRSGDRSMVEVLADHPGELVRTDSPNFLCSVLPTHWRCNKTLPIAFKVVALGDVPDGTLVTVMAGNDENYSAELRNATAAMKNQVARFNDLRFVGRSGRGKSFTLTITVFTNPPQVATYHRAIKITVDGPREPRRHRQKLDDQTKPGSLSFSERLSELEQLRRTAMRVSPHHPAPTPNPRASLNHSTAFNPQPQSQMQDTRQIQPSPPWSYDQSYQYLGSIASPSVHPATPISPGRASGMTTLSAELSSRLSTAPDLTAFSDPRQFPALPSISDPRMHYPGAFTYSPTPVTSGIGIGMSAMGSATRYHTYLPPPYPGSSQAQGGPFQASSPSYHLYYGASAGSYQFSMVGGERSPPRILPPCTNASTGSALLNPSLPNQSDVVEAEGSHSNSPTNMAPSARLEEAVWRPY
Target sequence (Q13951 whole entry, looked up, the tested form may be a part): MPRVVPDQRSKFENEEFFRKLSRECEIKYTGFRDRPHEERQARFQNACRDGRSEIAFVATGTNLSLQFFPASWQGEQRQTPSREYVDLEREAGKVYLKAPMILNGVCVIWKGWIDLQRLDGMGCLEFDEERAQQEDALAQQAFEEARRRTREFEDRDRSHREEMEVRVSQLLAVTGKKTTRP
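test system = Cerulean-tagged RUNX1 Runt domain (FRET donor) fusion protein | reagent = Venus-CBFb binding partner, 100 nM | incubation = protein complex preformed 1 h, compound exposure 1 h, room temperature, dark | detection = FRET fluorescence | read-out basis = loss of energy transfer signal | controls = 5 µM unlabeled CBFb as full-inhibition high control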
Runt-SMMHC FRET – blocks binding of human RUNX1 Runt domain to CBFb-SMMHC; Q01196+Q13951; Cerulean-Runt/Venus-CBFb-SMMHC FRET ratio 530/480, 1 h; inhibition, % at 20 µM; hit rate 0.74% among 220,000; AID 1434;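 active = mean inhibition across duplicate retests at 20 µM reaching about 50%, limit read from the data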;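 note: 0% = DMSO wells and 100% = wells with excess untagged CBFb-SMMHC; inhibitors lower the FRET ratio by blocking Runt binding to CBFb-SMMHC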
* = called active by the depositor; i = inactive; ? = inconclusive; · = not tested or not shown; + = active, no number. Most compounds without a hit are left out; they make up all but 2.1% or so of the library.

SMILES	RanGTP-Imp inh	m-calpain inh	FAS TE block	Runt-CBFb FRET	Runt-SMMHC FRET
COCCn1c(-c2ccco2)nc2nc3ccccc3nc21	19*	i	-12	8	66*
Oc1ccc(Br)cc1/C=N/n1c(-c2ccccc2)n[nH]c1=S	18*	·	5	·	·
Cc1ccccc1-n1c(=O)c2ccccc2n2nnnc12	1	-9	3	-1	2
COCc1c(C(=O)N(C)Cc2ccccc2N2CCCC2)oc2ccccc12	·	·	7	·	·
COC(=O)c1c(C(=O)OC)c(-c2ccccc2)n2c1CS(=O)(=O)C2	22*	-7	-6	1	-1
CCC(C)COC(=O)C(C#N)c1nc2ccccc2nc1N1CCCCC1 (centres undefined)	23*	-7	24	2	0
CCCCn1c(=O)nc2n(-c3ccccc3C)c3ccccc3cc-2c1=O	130*	-482	-7	4	82*
c1ccc(C(c2c[nH]c3ccccc23)c2c[nH]c3ccccc23)nc1	52*	-32	13	0	3
CC(CCc1ccccc1)NC(=O)c1ccc(C(=O)NC(C)CCc2ccccc2)cc1 (centres undefined)	·	-17	-10	1	1
COc1cccc(OC)c1OCc1cc(C2C3CCCC=C3C(C#N)=C(N)C2(C#N)C#N)c(C)cc1C (centres undefined)	-12	-46	13	13	-1
COc1ccc(SC[C@H](Cc2ccccc2)N2CC[C@@H](C(C)(C)C)CCC2=O)cc1	·	·	29	·	·
COCCn1c(SCC(=O)Nc2ccc(OC)cc2OC)nc2ccccc2c1=O	21*	·	6	·	·
CCC(C(=O)OCC(=O)N1CCN(S(=O)(=O)c2ccc(C)cc2C)CC1)c1ccccc1 (centres undefined)	·	·	27	·	·
Cc1oc(C)c2c(=O)ccc3c(c12)OC(N)=C(C#N)C3c1ccccc1Cl (centres undefined)	28*	-39	-16	15	32
O=c1[nH]c(SCc2ccccc2)nc2c1cnn2-c1ccc(F)cc1	28*	14	-3	0	-6
CCCOc1ccc(C(=O)Nc2ccc(N3CCOCC3)cc2N2CCOCC2)cc1OCC	·	·	-4	·	·
CN(C)C(=O)C(=O)c1c(-c2ccccc2)cc2ccccn12	3	54*	-4	1	1
CN(C)c1ncc(C2=C(Cl)C(=O)C(N3CCCC3)=C(Cl)C2=O)s1	-2	-131	46	·	·
CCN(C(=O)COC(=O)CSc1ccc(C(N)=O)cc1[N+](=O)[O-])C1CCCCC1	2	·	6	·	·
O=C1[C@H]2[C@@H](c3ccc(C(F)(F)F)cc3)N[C@]3(CCCN(Cc4ccc(F)cc4)C3=O)[C@H]2C(=O)N1Cc1ccccc1	·	·	31	·	·
CN1CCc2c(sc(NC(=O)c3ccc4ccccc4c3)c2C(N)=O)C1	·	·	-2	·	·
O=C(NN1C(=O)c2ccccc2NC1c1ccco1)c1ccc([N+](=O)[O-])cc1 (centres undefined)	1	62*	25	1	2
Cc1ccc(/C=C2\Oc3c(ccc(O)c3CN3CCN(CCO)CC3)C2=O)cc1	35*	i	-9	3	90*
CCCCOc1ccc(/C=N/NC(=O)c2nnn(-c3nonc3N)c2CN2CCCCCC2)cc1	28*	·	23	·	·
Cc1ccc(/C=N/Nc2ccnc3cc(Cl)ccc23)c(C)c1	-5	-29	1	-19	-21
SMILES	RanGTP-Imp inh	m-calpain inh	FAS TE block	Runt-CBFb FRET	Runt-SMMHC FRET
CC(C)C(=O)Nc1sc2c(c1C(N)=O)CCN(Cc1ccccc1)C2	134*	·	-8	·	·
COc1ccccc1-c1c(C#N)c(N)nc2c1CCc1ccccc1-2	20*	i	19	10	20
COC(=O)c1c(C)oc2ccc(N(C(=O)c3ccncc3)S(=O)(=O)c3ccc(C)cc3C)cc12	1	-10	38	-2	2
COc1ccc(/C=N/NC(=O)c2ccc(N(C)S(=O)(=O)c3ccccc3)cc2)cc1OC	-1	-44	5	-3	-7
COc1cc(/C=C(\C#N)C(=O)NC(C)C)cc(Cl)c1O	-3	-40	-3	33	63*
Cc1cc(C)n2nc(C(=O)OCC(=O)N(Cc3ccccc3)C(C)C)nc2n1	·	·	0	·	·
O=C(CN1C(=O)C2CCCCC2C1=O)Nc1nc2ccc(F)cc2s1 (centres undefined)	5	·	0	·	·
CNC(=S)NNC(=O)c1ccccc1F	3	90*	3	0	-2
O=C(CN1CCc2ccccc2C1)c1cccs1	25*	25	-6	1	0
C[C@@H]1CCCCO[C@H](CN(C)C(=O)Nc2ccc3c(c2)OCO3)[C@@H](C)CN([C@H](C)CO)C(=O)c2cc(NS(=O)(=O)c3ccc(F)cc3)ccc2O1	·	·	0	·	·
N#CCSc1ccccc1NC(=O)COC(=O)Cc1c[nH]c2ccccc12	·	·	-5	·	·
CC(C)NC(=O)c1ccc2c(c1)N(CC(=O)Nc1ccccc1F)C(=O)C(C)(C)O2	1	·	-3	·	·
O=c1oc2c(O)c(O)cc3c(=O)oc4c(O)c(O)cc1c4c23	·	18	84*	36	46
CSc1ccc(C2NC(=O)c3c(sc4c3CCN(C)C4)N2)cc1 (centres undefined)	112*	-3	-10	110*	64*
Cc1cc2c(C)ccc(C)c2nc1SCC(=O)c1cccs1	-4	51*	17	0	2
C=C(C)Cc1c(C)c(C#N)c2nc3ccccc3n2c1NCCCN(C)C	38*	-50	-3	17	26
O=C(O)Cn1c2c(c3ccccc31)CCCC2	29*	-53	-6	-6	16
CN1CCc2c(sc3c2C(=O)NC(/C=C\c2ccccc2)N3)C1 (centres undefined)	121*	-24	-17	118*	70*
CCN(CC(=O)Nc1ccc(OC)cc1)C(=O)c1cc([N+](=O)[O-])ccc1N1CCOCC1	0	·	28	·	·
CCOC(=O)C/C(N)=N/N(C)c1ncc(C(F)(F)F)cc1Cl	4	-17	38	0	-1
COC(=O)c1ccc(/C=C(\C#N)C(=O)NC(C)c2ccccc2)cc1 (centres undefined)	·	19	23	2	3
Oc1nc(Nc2cccc(Cl)c2)sc1/C=C1\C=Nc2ccccc21	11	-34	13	-27	-38
COc1cc2c(cc1OC)CN(C(=O)/C=C/c1cccc([N+](=O)[O-])c1)CC2	7	·	16	·	·
Cc1cc(=O)oc2cc(NS(=O)(=O)c3ccccc3)ccc12	3	-316	1	38	91*
Cn1c(/C=C(\C#N)C(N)=S)ccc1-c1ccc(Br)cc1	·	28	6	89*	92*
CC1C2(C)OC(=N)C(C#N)(C(C)O2)C1(C#N)C#N (centres undefined)	22*	-19	-5	101*	52*
CCCCCCOC(=O)C(C#N)c1nc2ccccc2nc1N1CCN(C)CC1 (centres undefined)	23*	-57	16	8	21
CCOC1=C2CN(S(=O)(=O)c3ccc(C)cc3)[C@H](c3ccccc3)C[C@@H]2N(S(=O)(=O)c2ccccc2)[C@H](c2ccccc2)C1	·	·	29	·	·
CNC(=O)c1c(NC(=O)c2ccc(S(=O)(=O)N3CCCCC3C)cc2)sc2c1CCN(C)C2 (centres undefined)	50*	·	-2	·	·
COc1ccccc1N1CCN(CC(O)COc2c(OC)cccc2OC)CC1 (centres undefined)	24*	-22	-18	-1	1
